# Calls of active or inactive are those of the source. No cut-off for these calls is given here.
# Columns and labels:
# FTC-133 [1] = assay: Induction of apoptosis in human FTC-133 cells assessed as caspase-3 activation at 50 uM after 24 hrs by fluorescence microscopic analysis (reference value: 2.51 +/- 1%); type: functional
# 8305C [2] = assay: Cytotoxicity against human 8305C cells assessed as reduction in cell viability after 24 hrs by MTT assay; type: functional, cell-based
# Method in brief: (§1)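 Cells seeded at 6 × 10^5 per well and exposed to 5–100 µM for 24 h at 37 °C in 5% CO2. Then 0.5% MTT in PBS (pH 7.4) was added for 1 h, supernatant replaced with DMSO, and OD read at 570 nm. IC50 was read graphically from dose-effect curves. Values are mean ± SD of four independent experiments, each run in triplicate.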
# FTC-133 [3] = assay: Cytotoxicity against human FTC-133 cells assessed as reduction in cell viability after 24 hrs by MTT assay; type: functional, cell-based; details: FTC-133, 24 h; method in brief: as §1
# 8305C [4] = assay: Induction of apoptosis in human 8305C cells assessed as DNA fragmentation at 50 uM after 24 hrs by SYBR green-1 staining-based electrophoretic analysis; type: functional, cell-based
# Method in brief: (§2)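 After 24 h of treatment, DNA was extracted from untreated and treated cells. Fragments were separated on a 2% agarose gel with SYBR Green I staining, and GAPDH-1 served as the reference gene.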
# FTC-133 [5] = assay: Cytotoxicity against human FTC-133 cells assessed as reduction in cell viability at 50 uM after 24 hrs by MTT assay; type: functional, cell-based
# Method in brief: (§3)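 Cultures were treated at 50 µM for 24 h at 37 °C in 5% CO2 alongside untreated controls. Viability was read by MTT reduction (0.5% MTT in PBS pH 7.4, 1 h), with formazan dissolved in DMSO and OD measured at 570 nm.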
# FTC-133 [6] = assay: Induction of apoptosis in human FTC-133 cells assessed as DNA fragmentation at 50 uM after 24 hrs by SYBR green-1 staining-based electrophoretic analysis; type: functional, cell-based; method in brief: as §2
# 8305C [7] = assay: Cytotoxicity against human 8305C cells assessed as reduction in cell viability at 50 uM after 24 hrs by MTT assay; type: functional, cell-based; method in brief: as §3
# 8305C [8] = assay: Induction of apoptosis in human 8305C cells assessed as caspase-3 activation at 50 uM after 24 hrs by fluorescence microscopic analysis (reference value: 3.22 +/- 1%); type: functional
Compound,Activity (FTC-133 [1]),IC50 (8305C [2]),IC50 (FTC-133 [3]),Activity (8305C [4]),Activity (FTC-133 [5]),Activity (FTC-133 [6]),Activity (8305C [7]),Activity (8305C [8])
O=C1CN2/C(=N/c3ccc4ccc5cccc6ccc3c4c56)OCC2CN1c1ccccc1 (configuration not stated),29.3%,80.3 µM,74.2 µM,Active,Active,Active,Active,18.24%
O=C1CN2/C(=N/c3ccccc3)OCC2CN1C1CCCCC1 (configuration not stated),88.68%,70.7 µM,50 µM,Active,Active,Active,Active,75.88%
O=C1CN2/C(=N/c3ccc4ccc5cccc6ccc3c4c56)OCC2CN1C1CCCCC1 (configuration not stated),89.24%,68.5 µM,48.3 µM,Active,Active,Active,Active,68.3%
O=C1CN2/C(=N/c3cccc4ccccc34)OCC2CN1C1CCCCC1 (configuration not stated),90.56%,61 µM,44.8 µM,Active,Active,Active,Active,78.56%

# — ChEMBL document CHEMBL2417413, “Synthesis and biological evaluation of 1,7,8,8a-tetrahydro-3H-oxazolo[3,4-a]pyrazin-6(5H)-ones as antitumoral agents” (Bioorg Med Chem, 2013)
